ChEMBL document CHEMBL4689842, “EUbOPEN Chemogenomics Library wave 1” (2021)

Key:
Assay type in all cases: toxicity, cell-based
Fibroblast = assay: Multiplex assay against human fibroblast
How it was run: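 On a CQ1 microscope at 37°C and 5% CO2, live cells were imaged after compound addition. They had been stained at seeding with Hoechst33342, BioTracker Green Microtubule Cytoskeleton Dye, MitoTracker Red and Annexin V Alexa Fluor 680. CellPathfinder machine-learning gating assigned cells to Hoechst high-intensity objects or normal cells, normal cells to healthy, pyknosed or fragmented nuclei, and pyknosed cells to mitotic or apoptotic. Tubulin, mitochondrial-mass and membrane-permeability phenotypes are per cents of healthy-nucleus cells.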

HEK-293T = assay: Incucyte cell viability with HEK293T; details: human, 10 µM, compound concentration 10 uM; also: filed as whole numbers so only -1 and 0 and 1 occur
U2OS = assay: Incucyte cell viability with U2OS; details: human, 10 µM, compound concentration 10 uM; also: filed as whole numbers so only -1 and 0 and 1 occur
[1] = 12 h, 1 µM, compound concentration 1 uM, replicate 1
[2] = 12 h, 1 µM, compound concentration 1 uM, replicate 2
[3] = 12 h, 10 µM, compound concentration 10 uM, replicate 1
[4] = 12 h, 10 µM, compound concentration 10 uM, replicate 2
[5] = 24 h, 1 µM, compound concentration 1 uM, replicate 1
[6] = 24 h, 1 µM, compound concentration 1 uM, replicate 2
[7] = 24 h, 10 µM, compound concentration 10 uM, replicate 1
[8] = 24 h, 10 µM, compound concentration 10 uM, replicate 2
[9] = 6 h, replicate number 1, timepoint 6 hours
[10] = 12 h, replicate number 1, timepoint 12 hours
[11] = 18 h, replicate number 1, timepoint 18 hours
[12] = 24 h, replicate number 1, timepoint 24 hours

CCOc1cc2ncc(C#N)c(Nc3ccc(OCc4cccc(F)c4)c(Cl)c3)c2cc1NC(=O)/C=C/CN(C)C [HKI-357]
Population Apoptotic (%) (Fibroblast; [1]): 72% | Population Fragmented Nuclei (%) (Fibroblast; [1]): 21% | Population Healthy Nuclei (%) (Fibroblast; [1]): 60% | Population Hoechst High Intensity Objects (%) (Fibroblast; [1]): 14% | Population Membrane Permeable-Phenotype (%) (Fibroblast; [1]): 7% | Population Mitochondria Different-Phenotype (%) (Fibroblast; [1]): 7% | Population Mitotic Cells (%) (Fibroblast; [1]): 27% | Population Normal (%) (Fibroblast; [1]): 85% | Population Pyknosed Nuclei (%) (Fibroblast; [1]): 18% | Population Tubulin-Different-Phenotype (%) (Fibroblast; [1]): 11% | Total Cell Count (Fibroblast; [1]): 223 | Population Apoptotic (%) (Fibroblast; [2]): 33% | Population Fragmented Nuclei (%) (Fibroblast; [2]): 60% | Population Healthy Nuclei (%) (Fibroblast; [2]): 31% | Population Hoechst High Intensity Objects (%) (Fibroblast; [2]): 34% | Population Membrane Permeable-Phenotype (%) (Fibroblast; [2]): 4% | Population Mitochondria Different-Phenotype (%) (Fibroblast; [2]): 9% | Population Mitotic Cells (%) (Fibroblast; [2]): 66% | Population Normal (%) (Fibroblast; [2]): 65% | Population Pyknosed Nuclei (%) (Fibroblast; [2]): 8% | Population Tubulin-Different-Phenotype (%) (Fibroblast; [2]): 13% | Total Cell Count (Fibroblast; [2]): 107 | Population Apoptotic (%) (Fibroblast; [3]): 76% | Population Fragmented Nuclei (%) (Fibroblast; [3]): 42% | Population Healthy Nuclei (%) (Fibroblast; [3]): 37% | Population Hoechst High Intensity Objects (%) (Fibroblast; [3]): 13% | Population Membrane Permeable-Phenotype (%) (Fibroblast; [3]): 15% | Population Mitochondria Different-Phenotype (%) (Fibroblast; [3]): 12% | Population Mitotic Cells (%) (Fibroblast; [3]): 23% | Population Normal (%) (Fibroblast; [3]): 86% | Population Pyknosed Nuclei (%) (Fibroblast; [3]): 20% | Population Tubulin-Different-Phenotype (%) (Fibroblast; [3]): 46% | Total Cell Count (Fibroblast; [3]): 368 | Population Apoptotic (%) (Fibroblast; [4]): 37% | Population Fragmented Nuclei (%) (Fibroblast; [4]): 61% | Population Healthy Nuclei (%) (Fibroblast; [4]): 20% | Population Hoechst High Intensity Objects (%) (Fibroblast; [4]): 46% | Population Mitochondria Different-Phenotype (%) (Fibroblast; [4]): 26% | Population Mitotic Cells (%) (Fibroblast; [4]): 62% | Population Normal (%) (Fibroblast; [4]): 53% | Population Pyknosed Nuclei (%) (Fibroblast; [4]): 17% | Population Tubulin-Different-Phenotype (%) (Fibroblast; [4]): 78% | Total Cell Count (Fibroblast; [4]): 170 | Population Apoptotic (%) (Fibroblast; [5]): 57% | Population Fragmented Nuclei (%) (Fibroblast; [5]): 23% | Population Healthy Nuclei (%) (Fibroblast; [5]): 57% | Population Hoechst High Intensity Objects (%) (Fibroblast; [5]): 15% | Population Membrane Permeable-Phenotype (%) (Fibroblast; [5]): 6% | Population Mitochondria Different-Phenotype (%) (Fibroblast; [5]): 3% | Population Mitotic Cells (%) (Fibroblast; [5]): 42% | Population Normal (%) (Fibroblast; [5]): 84% | Population Pyknosed Nuclei (%) (Fibroblast; [5]): 18% | Population Tubulin-Different-Phenotype (%) (Fibroblast; [5]): 5% | Total Cell Count (Fibroblast; [5]): 238 | Population Apoptotic (%) (Fibroblast; [6]): 60% | Population Fragmented Nuclei (%) (Fibroblast; [6]): 59% | Population Healthy Nuclei (%) (Fibroblast; [6]): 33% | Population Hoechst High Intensity Objects (%) (Fibroblast; [6]): 31% | Population Membrane Permeable-Phenotype (%) (Fibroblast; [6]): 13% | Population Mitochondria Different-Phenotype (%) (Fibroblast; [6]): 4% | Population Mitotic Cells (%) (Fibroblast; [6]): 40% | Population Normal (%) (Fibroblast; [6]): 68% | Population Pyknosed Nuclei (%) (Fibroblast; [6]): 7% | Population Tubulin-Different-Phenotype (%) (Fibroblast; [6]): 18% | Total Cell Count (Fibroblast; [6]): 97 | Population Apoptotic (%) (Fibroblast; [7]): 73% | Population Fragmented Nuclei (%) (Fibroblast; [7]): 44% | Population Healthy Nuclei (%) (Fibroblast; [7]): 42% | Population Hoechst High Intensity Objects (%) (Fibroblast; [7]): 19% | Population Membrane Permeable-Phenotype (%) (Fibroblast; [7]): 5% | Population Mitochondria Different-Phenotype (%) (Fibroblast; [7]): 7% | Population Mitotic Cells (%) (Fibroblast; [7]): 26% | Population Normal (%) (Fibroblast; [7]): 80% | Population Pyknosed Nuclei (%) (Fibroblast; [7]): 12% | Population Tubulin-Different-Phenotype (%) (Fibroblast; [7]): 39% | Total Cell Count (Fibroblast; [7]): 409 | Population Apoptotic (%) (Fibroblast; [8]): 63% | Population Fragmented Nuclei (%) (Fibroblast; [8]): 69% | Population Healthy Nuclei (%) (Fibroblast; [8]): 19% | Population Hoechst High Intensity Objects (%) (Fibroblast; [8]): 45% | Population Membrane Permeable-Phenotype (%) (Fibroblast; [8]): 4% | Population Mitochondria Different-Phenotype (%) (Fibroblast; [8]): 23% | Population Mitotic Cells (%) (Fibroblast; [8]): 36% | Population Normal (%) (Fibroblast; [8]): 54% | Population Pyknosed Nuclei (%) (Fibroblast; [8]): 10% | Population Tubulin-Different-Phenotype (%) (Fibroblast; [8]): 66% | Total Cell Count (Fibroblast; [8]): 193 | Growth Rate (HEK-293T; 0 h, replicate number 1, timepoint 0 hours): 0 | Growth Rate (HEK-293T; [9]): 0 | Growth Rate (HEK-293T; [10]): 0 | Growth Rate (HEK-293T; [11]): 0 | Growth Rate (HEK-293T; [12]): 0 | Growth Rate (U2OS; 0 h, replicate number 2, timepoint 0 hours): 0 | Growth Rate (U2OS; [9]): 0 | Growth Rate (U2OS; [10]): 0 | Growth Rate (U2OS; [11]): 0 | Growth Rate (U2OS; [12]): 0
